Reference: ChEMBL document CHEMBL5058577, “EUbOPEN Chemogenomics Library 2 (Multiplex)” (2022)

Test system: Fibroblast
Assay: Multiplex assay against human fibroblast
Assay type: toxicity, cell-based
How it was run: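 Cells stained live at seeding with Hoechst33342, BioTracker Green Microtubule Cytoskeleton Dye, MitoTracker Red and Annexin V Alexa Fluor 680 were imaged on a CQ1 microscope at 37°C and 5% CO2 after compound addition. Their classification by CellPathfinder machine-learning gating ran from Hoechst high-intensity objects versus normal cells, to healthy, pyknosed or fragmented nuclei among normal cells, to mitotic or apoptotic among pyknosed cells. Tubulin, mitochondrial-mass and membrane-permeability phenotypes are per cents of healthy-nucleus cells.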

[1] = 12 h, 1 µM, compound concentration 1 uM, replicate 1
[2] = 12 h, 1 µM, compound concentration 1 uM, replicate 2
[3] = 12 h, 10 µM, compound concentration 10 uM, replicate 1
[4] = 12 h, 10 µM, compound concentration 10 uM, replicate 2
[5] = 24 h, 1 µM, compound concentration 1 uM, replicate 1
[6] = 24 h, 1 µM, compound concentration 1 uM, replicate 2
[7] = 24 h, 10 µM, compound concentration 10 uM, replicate 1
[8] = 24 h, 10 µM, compound concentration 10 uM, replicate 2
[9] = 48 h, 1 µM, compound concentration 1 uM, replicate 1
[10] = 48 h, 1 µM, compound concentration 1 uM, replicate 2
[11] = 48 h, 10 µM, compound concentration 10 uM, replicate 1
[12] = 48 h, 10 µM, compound concentration 10 uM, replicate 2

## CC(=O)NCCc1c(Cc2ccccc2)[nH]c2ccccc12 [LUZINDOLE]
[1]
  Population Apoptotic (%): 41%
  Population Fragmented Nuclei (%): 15%
  Population Healthy Nuclei (%): 65%
  Population Hoechst High Intensity Objects (%): 1%
  Population Membrane Permeable-Phenotype (%): 2%
  Population Mitochondria Different-Phenotype (%): 7%
  Population Mitotic Cells (%): 58%
  Population Normal (%): 98%
  Population Pyknosed Nuclei (%): 18%
  Population Tubulin-Different-Phenotype (%): 30%
  Total Cell Count: 129
[2]
  Population Apoptotic (%): 40%
  Population Fragmented Nuclei (%): 25%
  Population Healthy Nuclei (%): 39%
  Population Hoechst High Intensity Objects (%): 4%
  Population Membrane Permeable-Phenotype (%): 9%
  Population Mitochondria Different-Phenotype (%): 11%
  Population Mitotic Cells (%): 59%
  Population Normal (%): 95%
  Population Pyknosed Nuclei (%): 34%
  Population Tubulin-Different-Phenotype (%): 50%
  Total Cell Count: 134
[3]
  Population Apoptotic (%): 19%
  Population Fragmented Nuclei (%): 15%
  Population Healthy Nuclei (%): 69%
  Population Hoechst High Intensity Objects (%): 2%
  Population Membrane Permeable-Phenotype (%): 2%
  Population Mitochondria Different-Phenotype (%): 7%
  Population Mitotic Cells (%): 80%
  Population Normal (%): 97%
  Population Pyknosed Nuclei (%): 15%
  Population Tubulin-Different-Phenotype (%): 42%
  Total Cell Count: 140
[4]
  Population Apoptotic (%): 21%
  Population Fragmented Nuclei (%): 26%
  Population Healthy Nuclei (%): 59%
  Population Membrane Permeable-Phenotype (%): 13%
  Population Mitochondria Different-Phenotype (%): 4%
  Population Mitotic Cells (%): 78%
  Population Pyknosed Nuclei (%): 13%
  Population Tubulin-Different-Phenotype (%): 32%
  Total Cell Count: 105
[5]
  Population Apoptotic (%): 54%
  Population Fragmented Nuclei (%): 21%
  Population Healthy Nuclei (%): 61%
  Population Hoechst High Intensity Objects (%): 0%
  Population Membrane Permeable-Phenotype (%): 0%
  Population Mitochondria Different-Phenotype (%): 3%
  Population Mitotic Cells (%): 45%
  Population Normal (%): 99%
  Population Pyknosed Nuclei (%): 16%
  Population Tubulin-Different-Phenotype (%): 13%
  Total Cell Count: 134
[6]
  Population Apoptotic (%): 45%
  Population Fragmented Nuclei (%): 25%
  Population Healthy Nuclei (%): 47%
  Population Hoechst High Intensity Objects (%): 5%
  Population Membrane Permeable-Phenotype (%): 8%
  Population Mitochondria Different-Phenotype (%): 8%
  Population Mitotic Cells (%): 54%
  Population Normal (%): 94%
  Population Pyknosed Nuclei (%): 26%
  Population Tubulin-Different-Phenotype (%): 50%
  Total Cell Count: 137
[7]
  Population Apoptotic (%): 47%
  Population Fragmented Nuclei (%): 15%
  Population Healthy Nuclei (%): 67%
  Population Hoechst High Intensity Objects (%): 2%
  Population Membrane Permeable-Phenotype (%): 1%
  Population Mitochondria Different-Phenotype (%): 5%
  Population Mitotic Cells (%): 52%
  Population Normal (%): 97%
  Population Pyknosed Nuclei (%): 17%
  Population Tubulin-Different-Phenotype (%): 29%
  Total Cell Count: 138
[8]
  Population Apoptotic (%): 23%
  Population Fragmented Nuclei (%): 27%
  Population Healthy Nuclei (%): 59%
  Population Hoechst High Intensity Objects (%): 3%
  Population Membrane Permeable-Phenotype (%): 5%
  Population Mitochondria Different-Phenotype (%): 3%
  Population Mitotic Cells (%): 76%
  Population Normal (%): 96%
  Population Pyknosed Nuclei (%): 12%
  Population Tubulin-Different-Phenotype (%): 33%
  Total Cell Count: 105
[9]
  Population Apoptotic (%): 75%
  Population Fragmented Nuclei (%): 15%
  Population Healthy Nuclei (%): 72%
  Population Hoechst High Intensity Objects (%): 5%
  Population Membrane Permeable-Phenotype (%): 2%
  Population Mitochondria Different-Phenotype (%): 3%
  Population Mitotic Cells (%): 25%
  Population Normal (%): 94%
  Population Pyknosed Nuclei (%): 12%
  Population Tubulin-Different-Phenotype (%): 24%
  Total Cell Count: 134
[10]
  Population Apoptotic (%): 39%
  Population Fragmented Nuclei (%): 27%
  Population Healthy Nuclei (%): 55%
  Population Hoechst High Intensity Objects (%): 8%
  Population Membrane Permeable-Phenotype (%): 9%
  Population Mitochondria Different-Phenotype (%): 5%
  Population Mitotic Cells (%): 60%
  Population Normal (%): 91%
  Population Pyknosed Nuclei (%): 16%
  Population Tubulin-Different-Phenotype (%): 46%
  Total Cell Count: 149
[11]
  Population Apoptotic (%): 80%
  Population Fragmented Nuclei (%): 19%
  Population Healthy Nuclei (%): 70%
  Population Hoechst High Intensity Objects (%): 3%
  Population Membrane Permeable-Phenotype (%): 0%
  Population Mitochondria Different-Phenotype (%): 3%
  Population Mitotic Cells (%): 20%
  Population Normal (%): 96%
  Population Pyknosed Nuclei (%): 10%
  Population Tubulin-Different-Phenotype (%): 34%
  Total Cell Count: 147
[12]
  Population Apoptotic (%): 54%
  Population Fragmented Nuclei (%): 34%
  Population Healthy Nuclei (%): 54%
  Population Hoechst High Intensity Objects (%): 4%
  Population Membrane Permeable-Phenotype (%): 3%
  Population Mitotic Cells (%): 45%
  Population Normal (%): 95%
  Population Tubulin-Different-Phenotype (%): 50%
  Total Cell Count: 111

## CSc1ccccc1N1CCN(CCCCCC(=O)NC2CCCc3ccccc32)CC1.Cl (stereo unspecified)
[1]
  Population Apoptotic (%): 37%
  Population Fragmented Nuclei (%): 26%
  Population Healthy Nuclei (%): 49%
  Population Hoechst High Intensity Objects (%): 6%
  Population Membrane Permeable-Phenotype (%): 1%
  Population Mitochondria Different-Phenotype (%): 15%
  Population Mitotic Cells (%): 62%
  Population Normal (%): 93%
  Population Pyknosed Nuclei (%): 24%
  Population Tubulin-Different-Phenotype (%): 65%
  Total Cell Count: 126
[2]
  Population Apoptotic (%): 50%
  Population Fragmented Nuclei (%): 32%
  Population Healthy Nuclei (%): 41%
  Population Hoechst High Intensity Objects (%): 2%
  Population Membrane Permeable-Phenotype (%): 9%
  Population Mitochondria Different-Phenotype (%): 7%
  Population Mitotic Cells (%): 50%
  Population Normal (%): 97%
  Population Pyknosed Nuclei (%): 25%
  Population Tubulin-Different-Phenotype (%): 74%
  Total Cell Count: 135
[3]
  Population Apoptotic (%): 58%
  Population Fragmented Nuclei (%): 25%
  Population Healthy Nuclei (%): 57%
  Population Hoechst High Intensity Objects (%): 5%
  Population Membrane Permeable-Phenotype (%): 0%
  Population Mitochondria Different-Phenotype (%): 78%
  Population Mitotic Cells (%): 41%
  Population Normal (%): 94%
  Population Pyknosed Nuclei (%): 17%
  Population Tubulin-Different-Phenotype (%): 95%
  Total Cell Count: 220
[4]
  Population Apoptotic (%): 66%
  Population Fragmented Nuclei (%): 34%
  Population Healthy Nuclei (%): 50%
  Population Mitochondria Different-Phenotype (%): 36%
  Population Mitotic Cells (%): 33%
  Population Pyknosed Nuclei (%): 14%
  Population Tubulin-Different-Phenotype (%): 92%
  Total Cell Count: 242
[5]
  Population Apoptotic (%): 52%
  Population Fragmented Nuclei (%): 29%
  Population Healthy Nuclei (%): 52%
  Population Hoechst High Intensity Objects (%): 6%
  Population Membrane Permeable-Phenotype (%): 0%
  Population Mitochondria Different-Phenotype (%): 21%
  Population Mitotic Cells (%): 47%
  Population Normal (%): 93%
  Population Pyknosed Nuclei (%): 18%
  Population Tubulin-Different-Phenotype (%): 40%
  Total Cell Count: 133
[6]
  Population Apoptotic (%): 37%
  Population Fragmented Nuclei (%): 33%
  Population Healthy Nuclei (%): 43%
  Population Hoechst High Intensity Objects (%): 3%
  Population Membrane Permeable-Phenotype (%): 3%
  Population Mitochondria Different-Phenotype (%): 11%
  Population Mitotic Cells (%): 62%
  Population Normal (%): 96%
  Population Pyknosed Nuclei (%): 23%
  Population Tubulin-Different-Phenotype (%): 64%
  Total Cell Count: 130
[7]
  Population Apoptotic (%): 90%
  Population Fragmented Nuclei (%): 22%
  Population Healthy Nuclei (%): 66%
  Population Hoechst High Intensity Objects (%): 7%
  Population Membrane Permeable-Phenotype (%): 0%
  Population Mitochondria Different-Phenotype (%): 81%
  Population Mitotic Cells (%): 9%
  Population Normal (%): 92%
  Population Pyknosed Nuclei (%): 11%
  Population Tubulin-Different-Phenotype (%): 98%
  Total Cell Count: 211
[8]
  Population Apoptotic (%): 66%
  Population Fragmented Nuclei (%): 33%
  Population Healthy Nuclei (%): 56%
  Population Hoechst High Intensity Objects (%): 3%
  Population Mitochondria Different-Phenotype (%): 51%
  Population Mitotic Cells (%): 33%
  Population Normal (%): 96%
  Population Pyknosed Nuclei (%): 9%
  Population Tubulin-Different-Phenotype (%): 90%
  Total Cell Count: 258
[9]
  Population Apoptotic (%): 61%
  Population Fragmented Nuclei (%): 26%
  Population Healthy Nuclei (%): 56%
  Population Hoechst High Intensity Objects (%): 6%
  Population Membrane Permeable-Phenotype (%): 2%
  Population Mitochondria Different-Phenotype (%): 17%
  Population Mitotic Cells (%): 38%
  Population Normal (%): 93%
  Population Pyknosed Nuclei (%): 17%
  Population Tubulin-Different-Phenotype (%): 69%
  Total Cell Count: 132
[10]
  Population Apoptotic (%): 44%
  Population Fragmented Nuclei (%): 33%
  Population Healthy Nuclei (%): 45%
  Population Hoechst High Intensity Objects (%): 1%
  Population Membrane Permeable-Phenotype (%): 0%
  Population Mitochondria Different-Phenotype (%): 12%
  Population Mitotic Cells (%): 56%
  Population Normal (%): 98%
  Population Pyknosed Nuclei (%): 20%
  Population Tubulin-Different-Phenotype (%): 64%
  Total Cell Count: 124
[11]
  Population Apoptotic (%): 91%
  Population Fragmented Nuclei (%): 25%
  Population Healthy Nuclei (%): 61%
  Population Hoechst High Intensity Objects (%): 8%
  Population Membrane Permeable-Phenotype (%): 0%
  Population Mitochondria Different-Phenotype (%): 82%
  Population Mitotic Cells (%): 8%
  Population Normal (%): 91%
  Population Pyknosed Nuclei (%): 12%
  Population Tubulin-Different-Phenotype (%): 97%
  Total Cell Count: 195
[12]
  Population Apoptotic (%): 68%
  Population Fragmented Nuclei (%): 38%
  Population Healthy Nuclei (%): 53%
  Population Hoechst High Intensity Objects (%): 4%
  Population Membrane Permeable-Phenotype (%): 2%
  Population Mitochondria Different-Phenotype (%): 33%
  Population Mitotic Cells (%): 31%
  Population Normal (%): 95%
  Population Pyknosed Nuclei (%): 8%
  Population Tubulin-Different-Phenotype (%): 83%
  Total Cell Count: 281
